# According to PubChem BioAssay:
# Activity calls are given as the source filed them.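 The calls were made as follows, unless noted: active = viability at or below 30% in both replicate assays; inconclusive = viability at or below 30% in just one of the two assays; inactive = the rest.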
# Experiments:
# [1] = Her2 expression decrease, cell viability multiplex – SKBR3 breast tumor cells, AlphaScreen, ATP viability, primary screen (AID 461;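 active = Her2 level under about 52% in both replicate screens, with viability over 70% of control, limit read from the data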;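 as to Her2 level: lower value means less Her2 protein in the cells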;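 as to viability: percent of carrier control wells set as 100% viability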); settings: SKBR3 Her2 protein level, 18-24 h, measured here: SKBR3 viability, ATP luminescence, at 10 µM
# [2] = biological target: Receptor tyrosine-protein kinase erbB-2 (Homo sapiens) (UniProt P04626); assay: as above; settings: 18-24 h, at 10 µM, stronger effect = lower value
# Chain of Receptor tyrosine-protein kinase erbB-2 (Homo sapiens) (P04626 whole entry, looked up): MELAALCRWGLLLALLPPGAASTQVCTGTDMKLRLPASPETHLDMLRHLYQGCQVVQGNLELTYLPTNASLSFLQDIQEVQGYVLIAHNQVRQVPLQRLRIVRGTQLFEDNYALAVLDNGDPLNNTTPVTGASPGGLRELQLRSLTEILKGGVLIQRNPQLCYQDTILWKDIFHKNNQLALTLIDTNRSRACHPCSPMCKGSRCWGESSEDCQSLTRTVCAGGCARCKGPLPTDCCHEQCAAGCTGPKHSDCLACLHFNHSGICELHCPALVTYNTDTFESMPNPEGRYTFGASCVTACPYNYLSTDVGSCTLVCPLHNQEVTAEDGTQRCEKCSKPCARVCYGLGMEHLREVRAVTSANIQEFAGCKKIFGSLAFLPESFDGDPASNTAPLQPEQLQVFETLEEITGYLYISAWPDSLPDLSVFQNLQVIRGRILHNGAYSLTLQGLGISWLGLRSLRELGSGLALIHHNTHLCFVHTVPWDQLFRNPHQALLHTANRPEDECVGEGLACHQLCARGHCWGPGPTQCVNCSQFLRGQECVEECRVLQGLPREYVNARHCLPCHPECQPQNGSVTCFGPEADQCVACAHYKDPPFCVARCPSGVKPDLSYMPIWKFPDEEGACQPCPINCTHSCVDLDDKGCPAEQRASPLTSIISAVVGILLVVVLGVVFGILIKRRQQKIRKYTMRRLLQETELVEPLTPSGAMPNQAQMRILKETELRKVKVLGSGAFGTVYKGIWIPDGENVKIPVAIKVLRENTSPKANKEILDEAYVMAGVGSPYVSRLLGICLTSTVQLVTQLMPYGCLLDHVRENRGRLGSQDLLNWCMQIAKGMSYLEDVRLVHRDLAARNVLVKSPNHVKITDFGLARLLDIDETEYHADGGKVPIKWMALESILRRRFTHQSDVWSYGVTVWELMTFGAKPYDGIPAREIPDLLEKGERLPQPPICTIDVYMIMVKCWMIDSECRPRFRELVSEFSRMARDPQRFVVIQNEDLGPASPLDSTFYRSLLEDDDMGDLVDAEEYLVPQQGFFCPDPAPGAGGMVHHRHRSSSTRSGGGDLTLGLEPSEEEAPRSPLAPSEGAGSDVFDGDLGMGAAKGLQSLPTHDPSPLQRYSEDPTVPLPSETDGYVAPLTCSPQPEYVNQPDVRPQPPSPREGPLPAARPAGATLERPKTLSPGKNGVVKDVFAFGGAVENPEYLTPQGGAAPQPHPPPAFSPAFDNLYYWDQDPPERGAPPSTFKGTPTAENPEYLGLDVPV
# [3] = reduced viability of SK-BR-3 breast cancer cells – cell-based, 24 h, human, pilot screen (AID 572;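 active = viability at or below 10% of carrier control in both of two separate runs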;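 also: compound exposure lasted between 18 and 24 h rather than exactly 24 h; 100% = carrier-treated control wells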); settings: SK-BR-3 viability, CellTiter-Glo luminescence, at 10 µM, stronger effect = lower value
# [4] = HUVEC growth inhibition – cell-based, human, primary screen (AID 575); settings: HUVEC proliferation, CellTiter-Glo luminescence, 72 h; at 10 µM; stronger effect = lower value;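 also: 100% = median of untreated cell wells with 0.1% DMSO on each plate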
# In short: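 Test system – primary HUVEC, no more than 12 passages · Dosing – one dose, 10 µM final, 0.1% DMSO · Times – 72 h treatment at 37 °C · Measured by – ATP-based CellTiter-Glo luminescent read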
# [5] = H69AR cell proliferation blockers – human, duplicate replicates, primary screen (AID 580;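 active = viability at or under a set limit in both replicates, limit being median viability minus 3 SD, cut at about 48% in these data, passing the limit was not always enough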;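 also: 100% = mean luminescence of untreated wells and 0% = no signal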); settings: H69AR lung tumor cells viability, ATP luminescence, 72 h; at 10 µM; stronger effect = lower value
# [6] = MRP1 drug-resistance reversers in H69AR cells – cell-based, doxorubicin co-treatment, pilot screen (AID 601;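 active = viability loss from added drug above about 55%, and viability with drug at most 40%, in both replicates, limit read from the data, passing the limit was not always enough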); settings: CellTiter-Glo, 72 h, at 10 µM; for differential viability (reversal): stronger effect = higher value
# [7] = yeast transport mutant growth inhibition pilot in 384-well plates, post-Golgi transport modulator project (AID 636; in the data active = inhibition above about 31%); settings: absorbance 615 nm, about 18 h, stronger effect = higher value
# [8] = growth suppression of yeast trafficking mutant, preliminary HTS, modulators of trafficking downstream of Golgi apparatus project, 1536-format plate, OD 615 nm (AID 637; in the data active = inhibition above about 30%); settings: yeast transport mutant growth, absorbance 615 nm, 18 h; stronger effect = higher value
# [9] = H69AR cells + 2 uM doxorubicin, measured here: viability with 2 uM doxorubicin, stronger effect = lower value
# [10] = H69AR cells, compound alone cytotoxicity
Structure (SMILES),viability [1],Her2 level [2],viability [3],viability [4],viability [5],differential viability (reversal) ([6]; H69AR cells + 2 uM doxorubicin),"viability [6, 9]","viability [6, 10]",inhibition [7],inhibition [8]
Cc1nn(C(=O)c2cc3sccc3[nH]2)c(C)c1C,95%,104% (inactive),95% (inactive),74.1% (inactive),106% (inactive),2.57% (inactive),103%,106%,-4.47% (inactive),-4.83% (inactive)
C=CCN(C(=O)CNC(=O)c1ccco1)C(C(=O)NC1CCCCC1)c1ccccc1F (stereo not given),108%,108% (inactive),108% (inactive),96.2% (inactive),100% (inactive),6.92% (inactive),93.5%,100%,-2.43% (inactive),1.27% (inactive)
CCOc1ccc(C(=O)Nc2ccc(N3CCN(C)CC3)cc2)cc1Br,114%,93% (inactive),114% (inactive),2.57% (active),81.8% (inactive),10.2% (inactive),71.7%,81.8%,-4.67% (inactive),12.1% (inactive)
O=C(NCC1COc2ccccc2O1)c1ccccc1 (stereo not given),79%,95% (inactive),79% (inactive),113% (inactive),92.9% (inactive),2.58% (inactive),90.4%,92.9%,-4.27% (inactive),0.33% (inactive)
CCOc1ccc(NC(=O)CN2CCN(CC(=O)Nc3ccc(F)c(F)c3)CC2)cc1,95%,102% (inactive),95% (inactive),89.3% (inactive),79.8% (inactive),22.7% (inactive),57.1%,79.8%,-3.6% (inactive),4.92% (inactive)
N#Cc1c2n(c(=S)n(-c3ccccn3)c1=O)CCCCC2,81.5%,91.5% (inactive),81.5% (inactive),97.8% (inactive),86% (inactive),-5.17% (inactive),91.1%,86%,2.99% (inactive),-10.7% (inactive)
CC(=O)Nc1ccc(S(=O)(=O)NCC(C)NS(=O)(=O)c2ccc(NC(C)=O)cc2)cc1 (stereo not given),106%,114% (inactive),106% (inactive),94.5% (inactive),98.6% (inactive),3.06% (inactive),95.5%,98.6%,0.13% (inactive),-1.27% (inactive)
COC(=O)c1cccc(S(=O)(=O)N2CCN(c3nc4ccccc4s3)CC2)c1,83%,92.5% (inactive),83% (inactive),87.8% (inactive),81% (inactive),8.71% (inactive),72.3%,81%,0.67% (inactive),-2.42% (inactive)
Cc1cccc2cc(CN(Cc3nnnn3Cc3ccccc3)C3CCCC3)c(=O)[nH]c12,85%,72.5% (inactive),85% (inactive),89.3% (inactive),72.9% (inactive),31.2% (inactive),41.7%,72.9%,-1.18% (inactive),-4.55% (inactive)
Cn1c(=O)c2c(nc(NCCc3ccccc3)n2CC(=O)NCCc2ccccc2)n(C)c1=O,91%,90.5% (inactive),91% (inactive),99.9% (inactive),79% (inactive),8.86% (inactive),70.2%,79%,-1.05% (inactive),9.68% (inactive)
O=C(CCSc1nc(-c2ccco2)cc(C(F)(F)F)n1)Nc1ccc2c(c1)OCO2,83%,94.5% (inactive),83% (inactive),56.3% (inactive),78.4% (inactive),-10.1% (inactive),88.5%,78.4%,-7.47% (inactive),3.81% (inactive)
[O-][n+]1c2c(nn1-c1ccccc1Cl)-c1nonc1CC2,102%,85% (inactive),102% (inactive),115% (inactive),105% (inactive),20% (inactive),85.5%,105%,-5.54% (inactive),-0.67% (inactive)
Cn1c(CNc2nc(-c3ccccc3)cs2)nnc1SCC(=O)N1CCc2ccccc21,96.5%,97.5% (inactive),96.5% (inactive),81.8% (inactive),93.3% (inactive),9.91% (inactive),83.4%,93.3%,-1.62% (inactive),7.14% (inactive)
COCCn1nnnc1C(c1ccc(OC)cc1)N1CCN(c2ccccc2F)CC1 (stereo not given),100%,101% (inactive),100% (inactive),107% (inactive),89.7% (inactive),9.91% (inactive),79.8%,89.7%,-2.6% (inactive),-2.06% (inactive)
